In PubChem BioAssay AID488976 (Southern Research Specialized Biocontainment Screening …, 2010):
Activity calls are given as the source filed them.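 The calls were made as follows: active = cell viability under 70% at any tested concentration, a measure not printed in our tables; inactive = the rest.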

System: HEp-2 viability, ATP luminescence
Experiment: viability loss in uninfected HEp-2 cells – cell-based, ATP luminescence, purified and synthesized compounds, cytotoxicity control for RSV inhibitor project, dose response (AID 488976)
How it was run: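 Assay system: uninfected HEp-2 cells, no virus added; benchmarks: cell-only wells without compound; measured by: CellTiter-Glo luminescence; replication: triplicate; incubation: six-day compound exposure of cells at 37 °C; buffer or medium: DMEM/F12; read-out: % viability versus median cell-only signal, CC50 via 4-parameter fit; doses: 8 twofold steps, 0.39–50 µM, 0.5% DMSO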

| SMILES | CC50 |
| --- | --- |
| Cc1ccc(NC(=O)C2CCCN2S(=O)(=O)c2ccc3ncccc3c2)c(C)c1 (configuration not stated) | > 50 µM (inactive) |
| Cc1ccc(NC(=O)C2CCCN2S(C)(=O)=O)c(C)c1 (configuration not stated) | > 50 µM (inactive) |
| Cc1ccc(NC(=O)C2CCCN2C(=O)c2ccccc2)c(C)c1 (configuration not stated) | > 50 µM (inactive) |
| Cc1csc(NC(=O)c2cccnc2)n1 | > 50 µM (inactive) |
| CSc1ncccc1C(=O)Nc1nc(C)cs1 | > 50 µM (inactive) |
| Cc1ccc(NC(=O)CNS(=O)(=O)c2cccc3cccnc23)c(C)c1 | > 50 µM (inactive) |
| Cc1ccc(NC(=O)C2CCCN2Cc2cccc3cccnc23)c(C)c1 (configuration not stated) | 13.3 µM |
| Cc1ccc(NC(=O)C(C)NS(=O)(=O)c2cccc3cccnc23)c(C)c1 (configuration not stated) | > 50 µM (inactive) |
| Cc1ccc(NC(=O)C2CCCN2S(=O)(=O)c2ccccc2)c(C)c1 (configuration not stated) | > 50 µM (inactive) |
| Cc1ccc(NC(=O)C2CCCN2C(=O)c2cccc3cccnc23)c(C)c1 (configuration not stated) | > 50 µM (inactive) |
| Cc1ccc(NC(=O)[C@@H]2CCCN2S(=O)(=O)c2cccc3cccnc23)c(C)c1 | 38.9 µM |
| Cc1ccc(NC(=O)C2CCCN2S(=O)(=O)c2cccc3ccccc23)c(C)c1 (configuration not stated) | 17.8 µM |
| CSc1ncccc1C(=O)Nc1nc(C(C)(C)C)cs1 | 28.7 µM |
| Cc1ccc(NC(=O)[C@H]2CCCN2S(=O)(=O)c2cccc3cccnc23)c(C)c1 | 38 µM |
| O=C(Nc1ccc(C(F)(F)F)cc1[N+](=O)[O-])O[C@H]1[C@H](Cc2ccccc2)NS(=O)(=O)[C@H]2C[C@@H]3C=C[C@]12O3 | 22.1 µM |
| Cc1ccc(NC(=O)C2CCCN2S(=O)(=O)c2cccc3cnccc23)c(C)c1 (configuration not stated) | > 50 µM (inactive) |
| Cc1ccc(NC(=O)C2CCCN2S(=O)(=O)c2cccc3cccnc23)c(C)c1 (configuration not stated) | 40.5 µM |
